Results from ChEMBL document CHEMBL3102836, “Dioxatricyclic and oxabicyclic polyketides from Trichocladium opacum” (J Nat Prod, 2014).
Activity calls are given as the source filed them. No cut-off for these calls is given here.

Key:
Type in all cases: functional, cell-based
HeLa [1] = assay: Cytotoxicity against human HeLa cells after 48 hrs by MTS assay
How it was run: (§1)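 Triplicate wells seeded at (2−5) × 10^3 cells (by growth rate), attached overnight, then medium replaced with medium carrying serial dilutions from 100 mM DMSO stocks (vehicle wells 0.1% DMSO); cisplatin positive control. 48 h at 37 °C, humidified 5% CO2. MTS added, 90 min at 37 °C in dark, absorbance 490 nm; IC50 reported.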

SW480 [2] = assay: Cytotoxicity against human SW480 cells after 48 hrs by MTS assay; conditions: SW480, 48 h; how it was run: as §1
A549 [3] = assay: Cytotoxicity against human A549 cells after 48 hrs by MTS assay; conditions: A549, 48 h; how it was run: as §1
HCT-116 [4] = assay: Cytotoxicity against human HCT116 cells after 48 hrs by MTS assay; conditions: HCT-116, 48 h; how it was run: as §1
HeLa [5] = assay: Cytotoxicity against human HeLa cells at 20 ug/ml after 48 hrs by MTS assay
How it was run: (§2)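 Single-concentration test at 20 μg/mL. Triplicate wells seeded at (2−5) × 10^3 cells, attached overnight, then medium replaced with compound-containing medium (100 mM DMSO stock; vehicle wells 0.1% DMSO); cisplatin positive control. 48 h exposure at 37 °C, humidified 5% CO2. MTS added, 90 min at 37 °C in dark, read at 490 nm.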

HCT-116 [6] = assay: Cytotoxicity against human HCT116 cells at 20 ug/ml after 48 hrs by MTS assay; how it was run: as §2
A549 [7] = assay: Cytotoxicity against human A549 cells at 20 ug/ml after 48 hrs by MTS assay; how it was run: as §2
SW480 [8] = assay: Cytotoxicity against human SW480 cells at 20 ug/ml after 48 hrs by MTS assay; how it was run: as §2

## C[C@@H](O)[C@@H](O)[C@]12C(=O)O[C@H](C=C[C@@H]1C)[C@H]2O
HeLa [1]
  IC50: 44.3 µM
SW480 [2]
  IC50: 43.6 µM
A549 [3]
  IC50: 52.3 µM
HCT-116 [4]
  IC50: 41.7 µM

## C[C@@H]1CC[C@H](O)[C@H]2O[C@@]3(C)OC(=O)[C@@]12[C@H]3O
HeLa [5]
  Activity: inactive
SW480 [2]
  IC50: 51.9 µM
A549 [3]
  IC50: 61 µM
HCT-116 [4]
  IC50: 56.6 µM

## COC(=O)[C@]12[C@H](C)[C@H](C[C@H](O)[C@H]1O)O[C@H]2C(C)=O
HCT-116 [6]
  Activity: inactive
A549 [7]
  Activity: inactive
HeLa [5]
  Activity: inactive
SW480 [8]
  Activity: inactive

## C[C@@H]1C=C[C@H](O)[C@H]2O[C@@]3(C)OC(=O)[C@@]12[C@H]3O
HCT-116 [6]
  Activity: inactive
A549 [7]
  Activity: inactive
HeLa [5]
  Activity: inactive
SW480 [8]
  Activity: inactive

## C[C@@H]1C=C[C@H](O)[C@H]2O[C@@]3(C)OC(=O)[C@@]12[C@@H]3O
HeLa [5]
  Activity: inactive
SW480 [2]
  IC50: 54.9 µM
A549 [3]
  IC50: 83.6 µM
HCT-116 [4]
  IC50: 48.8 µM
